Sampled rows, rich in hits. Any-hit rate of the full collection: about 1.9%.
CHRM4 agonist – agonists of human muscarinic M4 receptor (CHRM4); P08173; CHO-K1 hM4/Gqi5, Fluo-8 calcium fluorescence; vehicle 0%, full acetylcholine response 100%; activation, % at 3 µM; hit rate 0.14% among 360,000;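 active = activation above the run mean over all test wells plus 3 SD, cut at about 32% in these data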;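 note: peak over basal fluorescence ratio per well then scaled between controls; 0% = DMSO wells and 100% = acetylcholine at EC100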
M4 PAM – CHRM4 positive allosteric modulation; hit rate 0.4% among 360,000; activation, % at 3 µM; P08173; CHO-K1 hM4/Gqi5, Fluo-8 calcium fluorescence, ACh EC20; 0% = ACh EC20, 100% = maximal ACh;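 active = activation above its plate's cutoff, the mean activation of sample wells plus 3 SD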
CHRM5 agonist – agonists of human muscarinic M5 receptor (CHRM5); P08912; CHO-K1 hM5 cells, Fluo-8 calcium fluorescence; 0% DMSO wells, 100% maximal acetylcholine response; activation, % at 3 µM; hit rate 0.19% among 360,000; AID 624037;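 active = activation above the run's mean over test compounds plus 3 SD, cut at about 23% in these data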;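 note: signal is peak over basal fluorescence ratio across the kinetic read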
Target sequence (P08912 whole entry, looked up): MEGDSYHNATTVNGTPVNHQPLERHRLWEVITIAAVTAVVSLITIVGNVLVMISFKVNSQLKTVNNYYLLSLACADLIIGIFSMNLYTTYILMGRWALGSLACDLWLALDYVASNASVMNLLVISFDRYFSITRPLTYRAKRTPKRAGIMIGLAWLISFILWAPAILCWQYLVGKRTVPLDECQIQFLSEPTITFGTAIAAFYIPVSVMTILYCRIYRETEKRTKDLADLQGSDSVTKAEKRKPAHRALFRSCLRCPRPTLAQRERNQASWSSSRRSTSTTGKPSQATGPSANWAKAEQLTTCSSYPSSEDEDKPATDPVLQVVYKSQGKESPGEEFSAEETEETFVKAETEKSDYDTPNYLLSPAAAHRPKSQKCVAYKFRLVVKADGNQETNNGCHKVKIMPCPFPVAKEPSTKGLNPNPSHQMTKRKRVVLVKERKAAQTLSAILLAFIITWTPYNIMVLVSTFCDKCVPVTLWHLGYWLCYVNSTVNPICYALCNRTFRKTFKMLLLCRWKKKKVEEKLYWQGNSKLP
CHRM5 antagonist – CHRM5 antagonism in calcium assay; P08912; CHO-hM5 cells, Fluo-8 calcium fluorescence, ACh EC80; inhibition, % at 3 µM; hit rate 0.59% among 360,000;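 active = inhibition above a per-plate cutoff, the mean of that plate's test compounds plus 3 SD, cut at about 27% in these data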;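 note: 0% = acetylcholine EC80 with DMSO and 100% = DMSO without agonist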
M5 PAM – CHRM5 positive allosteric modulation; P08912; CHO-K1 hM5, Fluo-8 calcium, ACh EC20 PAM; 0% = ACh EC20, 100% = ACh EC100; activation, % at 3 µM; hit rate 0.3% among 360,000; AID 624038;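 active = activation above the run cutoff, the mean activation of all test compounds plus 3 SD, cut at about 18% in these data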
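System: CHO-K1 cell line with stable human muscarinic M5 receptor expression | Also added: EC20 acetylcholine as agonist stimulus | Compound: One concentration, 3 µM final (nominal) | Timing: Fluo-8 loading 80 min at 37 °C plus 30 min room temperature | Measured by: Fluo-8 calcium dye fluorescence, kinetic read | Read-out basis: % activation, ACh-normalized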
CHRM4 antagonist – antagonists of human muscarinic M4 receptor (CHRM4). P08173. CHO-hM4 cells, ACh EC80, Fluo-8 calcium fluorescence. inhibition, % at 3 µM. hit rate 0.73% among 360,000. AID 624125;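 active = inhibition above its plate's cutoff, the mean inhibition of sample wells plus 3 SD, cut at about 27% in these data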;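 note: 0% = acetylcholine EC80 with DMSO and 100% = DMSO without agonist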
The depositor's hits bear a star.

SMILES	CHRM4 agonist	M4 PAM	CHRM5 agonist	CHRM5 antagonist	M5 PAM	CHRM4 antagonist
O=C(NCCCN1CCC(Cc2ccccc2)CC1)c1ccc(CS(=O)c2ccccc2Cl)o1 (stereo not drawn)	6.7	-13.7	-2.4	22.6	-18.8	28.4*
CCC(CC)COC(=O)C1=C(C)NC(=O)NC1c1cccc([N+](=O)[O-])c1 (stereo not drawn)	-1.4	-0.1	-2.1	-7.1	0.1	-3.5
CCN1C(=O)/C(=C/C=C2/SCCN2C)SC1=S	4.0	-5.5	4.9	-1.5	-11.5	-0.4
O=C(CC1Sc2ccccc2NC1=O)NCc1ccc(Cl)cc1 (stereo not drawn)	1.4	2.6	-0.7	4.1	1.7	-2.5
O=C(CN1CCN(c2ccc(O)cc2)CC1)NC(=O)NCc1ccco1	0.8	11.3	-0.3	-8.3	18.6*	-14.4
O=[N+]([O-])c1ccc(O)c(/C=N/n2cnnc2)c1	3.0	4.9	1.7	2.2	5.3	9.5
Cc1ccc(NC(=O)Nc2ccccc2)cc1[N+](=O)[O-]	18.6	-27.1	9.8	16.0	-20.8	17.2
CC1=C(C(=O)N2CCOCC2)CC(CC(=O)NCc2cccc3ccccc23)C(=O)N1Cc1ccc(C(C)(C)C)cc1 (stereo not drawn)	10.7	-10.1	4.4	10.3	-3.7	3.3
O=C(O)C(SC(C(=O)O)c1ccccc1)c1ccccc1 (stereo not drawn)	0.5	5.6	3.1	-2.8	1.6	-16.7
COc1ccc(NC(=O)/C(C#N)=C/C=C/c2ccco2)cc1	1.2	6.4	6.3	26.7	23.7*	18.3
Cc1cc(-c2csc(NC(=O)c3ccc(C#N)cc3)n2)c(C)n1Cc1ccco1	1.3	24.7*	2.9	6.7	6.5	15.3
CCC(C)NC(=O)C1c2ccccc2C(=O)N1Cc1ccccc1OC (stereo not drawn)	0.2	10.6	2.8	-11.7	29.6*	-7.8
CCN(CC(=O)Nc1cccc(S(=O)(=O)N2CCOCC2)c1)Cc1ccccc1	2.5	-2.0	0.3	5.9	-0.9	1.2
CCCCOc1ccc(C(=O)NCCN2CCC(n3c(=O)[nH]c4ccccc43)CC2)cc1	13.0	-14.8	-2.0	8.6	-10.6	58.6*
COc1ccc(-c2c[n+]3c(n2-c2ccccc2)SCC3)cc1	0.3	-11.8	-16.8	-0.1	5.9	21.8
CC1(C2CC(C(F)(F)F)n3nc(C(=O)O)cc3N2)CC1 (stereo not drawn)	1.3	0.1	2.2	2.7	1.9	8.2
Oc1ccc(C[C@@H]2CNCCN2CCc2cc(C(F)(F)F)cc(C(F)(F)F)c2)cc1	6.2	24.9*	8.1	-1.0	15.1	14.6
CCC1C(=O)N=C(SCC(=O)Nc2cccc3ccccc23)NC1=O (stereo not drawn)	0.8	28.1*	0.8	-7.4	4.8	8.7
CCOC(=O)Cn1c(=O)oc2cc(S(=O)(=O)Nc3ccc(F)cc3)ccc21	23.6	0.1	28.1*	13.8	-15.9	-14.2
Cc1ccc(S(=O)(=O)Nc2ccc(N3CCCCC3)cc2)cc1	0.8	-0.4	-1.7	-12.8	-5.5	0.4
CCc1ccc(NC(=S)N2CCCC(C(F)(F)F)C2)cc1 (stereo not drawn)	0.2	-1.3	-0.9	6.7	2.4	7.0
c1ccc(CNc2ncnc3scc(-c4cccs4)c23)nc1	14.3	-12.4	-4.3	28.1*	-24.2	5.3
CCc1ccccc1NC(=O)COc1ccc(N2CC(C(N)=O)CC2=O)cc1 (stereo not drawn)	1.3	-5.2	-1.4	6.4	-3.0	3.8
Cc1cc(C)n(-c2nc(Nc3ccccc3)nc(-n3nc(C)cc3C)n2)n1	-0.5	1.1	1.1	-5.1	4.5	17.4
NC(=O)C(c1ccccc1)C1CCCCC1 (stereo not drawn)	1.9	3.2	-0.2	-3.4	-0.2	-1.3
SMILES	CHRM4 agonist	M4 PAM	CHRM5 agonist	CHRM5 antagonist	M5 PAM	CHRM4 antagonist
c1ccc(CNc2nc(-c3ccccn3)nc3ccccc23)cc1	9.1	10.3	1.6	-7.3	1.6	-7.1
O=S(=O)(Nc1cccc(F)c1)c1ccc(S(=O)(=O)N2CCOCC2)cc1	2.6	7.0	3.4	5.7	-5.3	-15.1
CC(NC(=O)C1CCN(S(=O)(=O)c2cc([N+](=O)[O-])ccc2Cl)CC1)c1ccccc1 (stereo not drawn)	3.3	4.8	-0.6	-5.8	3.6	-4.8
Cc1cc(C)c(OCCOCCN2CCCC2)c(C)c1	1.4	-17.4	-12.0	8.2	1.5	-0.6
COc1cc(CNC(=O)c2cc(-c3cc(Cl)ccc3C)n[nH]2)cc(OC)c1	1.5	8.3	-0.8	5.4	-0.6	-6.0
COc1ccc(NC(=O)N(O)C2(C#N)CCCCC2)cc1	1.9	0.9	0.7	4.1	-1.5	4.3
CC(C)CN1Cc2ccccc2Oc2cc(Br)ccc2S1(=O)=O	8.7	24.6*	21.8	1.4	12.1	-8.4
CN1C(=O)c2ccc(N3CCCC3)cc2C1=O	8.2	-8.7	4.9	4.5	-6.0	-4.3
CC(=O)OCc1c(C(F)(F)F)nn(C)c1Oc1ccccc1	22.1	15.0	-1.3	6.6	18.7*	-12.6
COC(=O)COc1ccc(S(=O)(=O)NCc2ccncc2)cc1	17.9	-5.3	7.4	27.9*	-16.6	5.5
Cc1cc(NC(=O)c2cccc([N+](=O)[O-])c2)no1	0.4	11.8	1.9	3.9	3.5	-2.6
CCCc1nn(-c2cc(Cl)ccc2OC)c2c1C(=O)CC(C)(C)C2	-2.5	-2.3	-5.4	-1.1	1.2	4.0
Cc1cccc(NC(=O)CC2NC3CCCCC3NC2=O)c1 (stereo not drawn)	0.1	0.8	-8.0	-5.4	24.1*	8.5
CN(C)S(=O)(=O)c1ccc(-c2csc(N/N=C/c3ccco3)n2)cc1	22.6	-32.7	6.2	24.3	-33.8	30.2*
CN(CC1CCCN(CCc2cccc(C(F)(F)F)c2)C1)C(=O)c1cc2ccccc2o1 (stereo not drawn)	9.8	-21.2	-8.5	6.3	-13.5	-6.1
CCN(CC)CCNC(=O)c1ccc(NC(C)=O)cc1	1.8	2.1	0.1	1.3	-1.6	-14.3
COc1ccccc1CNc1nc(NCc2ccc3occc3c2)c2sccc2n1	12.2	-9.3	2.3	43.2*	-18.1	21.6
Cc1c(NC(=S)NC(=O)CC(C)C)c(=O)n(-c2ccccc2)n1C	1.4	-24.9	-5.7	4.5	-14.6	79.0*

Screening data deposited in PubChem by The Scripps Research Institute Molecular Screening Center.
